Test results reported in ChEMBL document CHEMBL1129980, “New non-peptide endothelin-A receptor antagonists: synthesis, biological properties, and structure-activity relationships of 5-(dimethylamino)-N-pyridyl-,-N-pyrimidinyl-,-N-pyridazinyl-, and -N-pyrazinyl-1-naphthalenesulfonamides” (J Med Chem, 1997).

Key:
Endothelin-1 receptor [1] = biological target: T1, Endothelin-1 receptor (Homo sapiens, UniProt P25101); assay: Inhibition of specific binding of [125-I]ET-1 to human endothelin A receptor
T1 sequence (P25101 whole entry): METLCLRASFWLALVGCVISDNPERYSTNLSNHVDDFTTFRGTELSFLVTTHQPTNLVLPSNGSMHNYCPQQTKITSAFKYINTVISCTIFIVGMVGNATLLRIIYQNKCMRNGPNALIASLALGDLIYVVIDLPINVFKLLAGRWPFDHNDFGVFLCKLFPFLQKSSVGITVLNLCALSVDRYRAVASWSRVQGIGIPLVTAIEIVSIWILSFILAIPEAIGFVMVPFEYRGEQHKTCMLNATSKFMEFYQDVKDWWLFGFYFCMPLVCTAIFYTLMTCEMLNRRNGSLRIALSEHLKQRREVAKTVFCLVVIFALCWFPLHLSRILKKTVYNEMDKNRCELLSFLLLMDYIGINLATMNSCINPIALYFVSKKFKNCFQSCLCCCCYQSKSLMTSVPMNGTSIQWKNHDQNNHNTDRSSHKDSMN

[2] = biological target: T2, Endothelin-1 receptor (Homo sapiens) (UniProt P25101); assay: Percent inhibition at 10 uM of displacement of radiolabeled endothelin-1 [125-I]ET-1 from membranes prepared from cloned human Endothelin A receptor expressed in mouse erythroleukemic (MEL) cells; format: cell membranes
T2 sequence (whole entry): T1 sequence (P25101 whole entry)

Endothelin-1 receptor [3] = biological target: T1, Endothelin-1 receptor; assay: Inhibition of specific binding of [125-I] ET-1 to human Endothelin A receptor
Summary of the method: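 Membranes from mouse erythroleukemic MEL-C88 cells expressing cloned human ETA were incubated with [125I]ET-1 (30 pM final) and competing ligands for 180 min at 30 °C. Incubation was stopped by filtration through GF/B filters, and bound radioligand was counted by gamma counting. pIC50 was taken from inhibition of specific binding; n is given per compound.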

[4] = Acidity constant was measured; format: ADME
Cavia porcellus = organism: Cavia porcellus; assay: Antagonism of ET-A induced contractile response in guinea pig portal vein; format: functional; settings: read-out: pA2 (converted)
Summary of the method: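 A portal vein ring (about 4 mm) from guinea pigs of either sex (>250 g, n = 3–6) was held for isometric recording of circular muscle in oxygenated Krebs (95% O2/5% CO2) at 32 °C. After about 1.5 h equilibration, a cumulative partial big ET-1 curve was run in 3-fold steps up to >100 mg tension.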

Rattus norvegicus [5] = assay: Mean dose ratio(MDR) for inhibition of pressor response 0.5 hr after oral administration of compound at 10 mg/kg to conscious, normotensive rats; format: functional
Summary of the method: (§1)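 Male Alderley Park Wistar rats (220–260 g, n = 6) were catheterized (arterial and venous) under Saffan anesthesia and tested conscious. Cumulative big ET-1 i.v. dose–response curves (0.1–4.0 nmol/kg) were run before and at set times after oral compound. The big ET-1 dose raising mean arterial pressure by 30 mmHg gave the dose-ratio shift, averaged to a mean dose ratio.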

Rattus norvegicus [6] = assay: Mean dose ratio(MDR) for inhibition of pressor response 1 hr after oral administration of compound at 10 mg/kg to conscious, normotensive rats; format: functional; summary of the method: as §1
Rattus norvegicus [7] = assay: Mean dose ratio(MDR) for inhibition of pressor response 3 hr after oral administration of compound at 10 mg/kg to conscious, normotensive rats; format: functional; summary of the method: as §1
Rattus norvegicus [8] = assay: Mean dose ratio(MDR) for inhibition of pressor response 5 min after intravenous administration of compound at 10 mg/kg to pithed rats; format: functional
Summary of the method: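 Male Alderley Park Wistar rats (280–320 g, n = 4) were pithed under halothane, with arterial and venous catheters placed. Cumulative big ET-1 dose–response curves (0.1–4.0 nmol/kg) were run before and 5 min after i.v. compound. The big ET-1 dose raising mean arterial pressure by 30 mmHg gave the dose ratio, reported as a mean with 95% confidence limits.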

Rattus norvegicus [9] = assay: Mean dose ratio(MDR) for inhibition of pressor response 5 hr after oral administration of compound at 10 mg/kg to conscious, normotensive rats; format: functional; summary of the method: as §1

Row | IC50 (Endothelin-1 receptor [1]) | inhibition [2] | SMILES | further results
1 | 631 nM | 96% | Cc1nc(Br)cnc1NS(=O)(=O)c1cccc2c(N(C)C)cccc12 | 
2 | 316 nM | 92% | COc1ccc(NS(=O)(=O)c2cccc3c(N(C)C)cccc23)nn1 | 
3 | 7940 nM | 30% | CN(C)c1cccc2c(S(=O)(=O)Nc3ccc(Cl)cc3)cccc12 | 
4 |  | < 30% | CN(C)c1cccc2c(S(=O)(=O)Nc3ncc(Br)nc3C#N)cccc12 | 
5 | 251 nM | 95% | CN(C)c1cccc2c(S(=O)(=O)Nc3ccc(Br)nc3)cccc12 | 
6 |  | 99% | CCN(C)c1cccc2c(S(=O)(=O)Nc3ncc(Br)nc3OC)cccc12 | IC50 (Endothelin-1 receptor [3]): 12.6 nM
7 | 126 nM | 96% | CN(C)c1cccc2c(S(=O)(=O)Nc3cnc(Br)cn3)cccc12 | 
8 | 398 nM | 89% | Cc1cc(Cl)nnc1NS(=O)(=O)c1cccc2c(N(C)C)cccc12 | 
9 | 5010 nM | 84% | CN(C)c1cccc2c(S(=O)(=O)Nc3ccc(I)cn3)cccc12 | 
10 |  | < 30% | CN(C)c1cccc2c(S(=O)(=O)Nc3ccc(C#N)nn3)cccc12 | 
11 | 158 nM | 97% | CN(C)c1cccc2c(S(=O)(=O)Nc3cnc(Cl)cn3)cccc12 | 
12 |  | < 30% | CN(C)c1cccc2c(S(=O)(=O)Nc3cccnn3)cccc12 | 
13 | 3160 nM | 72% | CN(C)c1cccc2c(S(=O)(=O)Nc3ccc(Br)cc3)cccc12 | 
14 | 1260 nM | 91% | Cc1cnc(NS(=O)(=O)c2cccc3c(N(C)C)cccc23)cn1 | 
15 |  | 54% | CN(C)c1cccc2c(S(=O)(=O)Nc3ncccn3)cccc12 | 
16 | 316 nM | 94% | Cc1cc(Br)cnc1NS(=O)(=O)c1cccc2c(N(C)C)cccc12 | 
17 | 15.8 nM | 100% | CNc1cccc2c(S(=O)(=O)Nc3ncc(Br)nc3OC)cccc12 | 
18 | 1000 nM | 58% | CN(C)c1cccc2c(S(=O)(=O)Nc3cnccn3)cccc12 | 
19 | 2510 nM | 68% | CCc1nc(Br)cnc1NS(=O)(=O)c1cccc2c(N(C)C)cccc12 | 
20 | 2000 nM | 95% | CN(C)c1cccc2c(S(=O)(=O)Nc3ccc(Cl)cn3)cccc12 | 
21 |  | < 30% | CN(C)c1cccc2c(S(=O)(=O)Nc3ccccn3)cccc12 | 
22 | 1580 nM | 79% | Cc1ccc(NS(=O)(=O)c2cccc3c(N(C)C)cccc23)nc1 | 
23 | 10 nM | 97% | COc1nc(Cl)cnc1NS(=O)(=O)c1cccc2c(N(C)C)cccc12 | pKa [4]: 5; Kb (Cavia porcellus): 63.1 nM; MDR (Rattus norvegicus [5]): 3.91; MDR (Rattus norvegicus [6]): 4.42; MDR (Rattus norvegicus [7]): 2.54; MDR (Rattus norvegicus [8]): 8.87; MDR (Rattus norvegicus [9]): 2.07

Row | IC50 (Endothelin-1 receptor [1]) | inhibition [2] | SMILES | further results
24 | 10000 nM | 54% | Cc1nc(NS(=O)(=O)c2cccc3c(N(C)C)cccc23)ccc1Br | 
25 | 501 nM | 92% | CCOc1nc(Br)cnc1NS(=O)(=O)c1cccc2c(N(C)C)cccc12 | 
26 | 63.1 nM | 93% | COc1nc(Br)cnc1NS(=O)(=O)c1cccc2c(N(C)C)cccc12 | 
27 |  | 81% | CN(C)c1cccc2c(S(=O)(=O)Nc3ncc(Br)nc3O)cccc12 | 
28 | 2.51 nM | 95% | CCNc1cccc2c(S(=O)(=O)Nc3ncc(Br)nc3OC)cccc12 | 
29 | 7.94 nM | 98% | COc1nc(C)cnc1NS(=O)(=O)c1cccc2c(N(C)C)cccc12 | 
30 |  | 83% | COc1nc(Br)cnc1NS(=O)(=O)c1cccc2ccccc12 | 
31 | 1580 nM | 68% | Cc1ccc(NS(=O)(=O)c2cccc3c(N(C)C)cccc23)nn1 | 
32 | 5010 nM |  | CN(C)c1cccc2c(S(=O)(=O)Nc3ncc(Br)[nH]c3=O)cccc12 | 
33 | 1260 nM | 81% | CN(C)c1cccc2c(S(=O)(=O)Nc3ccc(Cl)nc3)cccc12 | 
34 | 2000 nM | 80% | CN(C)c1cccc2c(S(=O)(=O)Nc3ncc(Br)cn3)cccc12 | 
35 | 1580 nM | 84% | CN(C)c1cccc2c(S(=O)(=O)Nc3ncc(Cl)cn3)cccc12 | 
36 |  | < 30% | CN(C)c1cccc2c(S(=O)(=O)Nc3cccnc3)cccc12 | 
37 | 5010 nM | 64% | Cc1cc(NS(=O)(=O)c2cccc3c(N(C)C)cccc23)nnc1Cl | 
38 | 251 nM | 95% | CN(C)c1cccc2c(S(=O)(=O)Nc3ccc(Br)nn3)cccc12 | 
39 |  | < 30% | CCCc1nc(Br)cnc1NS(=O)(=O)c1cccc2c(N(C)C)cccc12 | 
40 | 631 nM | 88% | CN(C)c1cccc2c(S(=O)(=O)Nc3cnc(Br)nc3)cccc12 | 
41 | 1580 nM | 91% | CN(C)c1cccc2c(S(=O)(=O)Nc3ccc(Br)cn3)cccc12 | 
42 |  | 98% | Cc1noc(NS(=O)(=O)c2cccc3c(N(C)C)cccc23)c1C [BMS-182874] | pKa [4]: 4.5; MDR (Rattus norvegicus [5]): 3.37; MDR (Rattus norvegicus [6]): 2.28; MDR (Rattus norvegicus [7]): 2.18; MDR (Rattus norvegicus [8]): 2.68; MDR (Rattus norvegicus [9]): 1.55
43 | 3980 nM | 64% | CCOc1ccc(NS(=O)(=O)c2cccc3c(N(C)C)cccc23)nn1 | 
44 | 200 nM | 70% | CN(C)c1cccc2c(S(=O)(=O)Nc3ccc(Cl)nn3)cccc12 | 
45 |  | < 30% | CN(C)c1cccc2c(S(=O)(=O)Nc3ncc(Br)nc3OCc3ccccc3)cccc12 | 
